Data reported in ChEMBL document CHEMBL4257497, “Design, synthesis and biological evaluation of novel 1,3-diarylpyrazoles as cyclooxygenase inhibitors, antiplatelet and anticancer agents” (Medchemcomm, 2018).
pIC50: −log10 of the molar value.

Legend:
Platelet [1] = test: Antiplatelet activity in human platelet rich plasma assessed as inhibition of collagen-induced platelet aggregation at 100 uM preincubated for 5 mins followed by arachidonic acid addition measured for 3 mins by aggregometric analysis relative to control; type: functional
Procedure, shortened: (§1)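 Citrated venous blood (3.2% citrate, 1:9) from healthy donors free of antiplatelet drugs for 10 days; PRP from 800 rpm 10 min spin, PPP from 1500 rpm 10 min; count set to 3.8 × 10^5 platelets […]. PRP stirred at 1100 rpm, 37 °C; compound in DMSO (1% carrier) 5 min before agonist (AA final 700 μM; collagen 5 μg ml−1). Turbidimetric read, triplicate; % inhibition versus DMSO-treated maximum aggregation.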

Huh-7 = test: Cytotoxicity against human HuH7 cells after 72 hrs by SRB assay; type: functional, cell-based; conditions: for pIC50: Homo sapiens, Huh-7, 72 h, read-out: IC50; for IC50: huh-7
Procedure, shortened: (§2)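 Cells cultured in DMEM with 10% FBS, 1% non-essential amino acids, penicillin/streptomycin, 37 °C, 5% CO2. 2000–3000 cells per well seeded, grown 24 h, then exposed 72 h to compound (DMSO) at 40, 20, 10, 5, 2.5 μM. TCA fixation, 0.4% SRB stain, unbound dye washed off with 1% acetic acid, bound dye dissolved in 10 mM Tris base, absorbance 515 nm. IC50 against DMSO controls, triplicate.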

HCT-116 = test: Cytotoxicity against human HCT116 cells after 72 hrs by SRB assay; type: functional, cell-based; conditions: for pIC50: Homo sapiens, HCT-116, 72 h, read-out: IC50; for IC50: hct-116; procedure, shortened: as §2
MCF7 = test: Cytotoxicity against human MCF7 cells after 72 hrs by SRB assay; type: functional, cell-based; conditions: for pIC50: Homo sapiens, MCF7, 72 h, read-out: IC50; for IC50: mcf7; procedure, shortened: as §2
[2] = target: T1, COX1 (Prostaglandin G/H synthase 1) (Ovis aries, UniProt P05979); test: Inhibition of sheep COX1 at 10 uM assessed as reduction in PGE2 formation using arachidonic acid as substrate by enzyme immunoassay relative to control; conditions: probe arachidonic acid
T1 sequence (P05979 whole entry): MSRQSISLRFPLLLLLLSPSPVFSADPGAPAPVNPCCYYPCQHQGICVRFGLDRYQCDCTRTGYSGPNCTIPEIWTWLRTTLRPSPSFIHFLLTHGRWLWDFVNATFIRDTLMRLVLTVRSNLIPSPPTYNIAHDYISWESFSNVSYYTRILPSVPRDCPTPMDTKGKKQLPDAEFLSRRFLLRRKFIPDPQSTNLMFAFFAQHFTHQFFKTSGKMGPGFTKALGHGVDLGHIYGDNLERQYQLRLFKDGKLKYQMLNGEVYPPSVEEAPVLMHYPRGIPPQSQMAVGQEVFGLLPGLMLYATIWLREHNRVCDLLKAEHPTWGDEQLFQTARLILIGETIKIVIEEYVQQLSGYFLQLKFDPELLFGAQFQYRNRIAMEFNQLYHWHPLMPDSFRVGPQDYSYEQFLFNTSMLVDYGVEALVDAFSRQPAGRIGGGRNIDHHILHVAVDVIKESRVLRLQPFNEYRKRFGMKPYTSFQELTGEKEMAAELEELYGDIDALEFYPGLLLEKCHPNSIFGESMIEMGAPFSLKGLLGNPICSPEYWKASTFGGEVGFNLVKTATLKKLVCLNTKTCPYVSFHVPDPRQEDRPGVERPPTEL
Procedure, shortened: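 Recombinant ovine COX-1, test agent at 10 μM, arachidonic acid as substrate. PGE2 formed is measured by competitive EIA (PGE2–acetylcholinesterase tracer, monoclonal anti-PGE2, Ellman's reagent, absorbance 412 nm) and quantified from an 8-point PGE2 standard curve. Result given as % inhibition of enzyme activity.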

Platelet [3] = test: Antiplatelet activity in human platelet rich plasma assessed as inhibition of arachidonic acid-induced platelet aggregation at 100 uM preincubated for 5 mins followed by arachidonic acid addition measured for 3 mins by aggregometric analysis relative to control; type: functional; procedure, shortened: as §1
Platelet [4] = test: Antiplatelet activity in human platelet rich plasma assessed as inhibition of arachidonic acid-induced platelet aggregation preincubated for 5 mins followed by arachidonic acid addition measured for 3 mins by aggregometric analysis; type: functional, cell-based

| Compound | inhibition at 100 µM (Platelet [1]) [%] | pIC50 (Huh-7) | pIC50 (HCT-116) | pIC50 (MCF7) | inhibition at 10 µM [2] [%] | inhibition at 100 µM (Platelet [3]) [%] | IC50 (Huh-7) | IC50 (HCT-116) | IC50 (MCF7) | pIC50 (Platelet [4]) |
| --- | --- | --- | --- | --- | --- | --- | --- | --- | --- | --- |
| O=C(/C=C/c1cn(-c2ccccc2)nc1-c1cccnc1)NCc1ccccn1 | 56.5 | 4.73 | 4.61 | 4.56 | 11.3 | 0 |  |  |  |  |
| Cc1nccn1CCNC(=O)/C=C/c1cn(-c2ccc(S(C)(=O)=O)cc2)nc1-c1cccnc1 | 8.6 |  |  |  | 29.6 | 14.3 | Not Active | Not Active | Not Active |  |
| CS(=O)(=O)c1ccc(-n2cc(/C=C/C(=O)NCc3ccncc3)c(-c3cccnc3)n2)cc1 | 40.9 |  | 4.50 |  | 12.5 | 6.2 | Not Active |  | Not Active |  |
| O=C(/C=C/c1cn(-c2ccccc2)nc1-c1cccnc1)NCc1cccnc1 | 63.3 | 4.68 | 4.67 | 4.51 | 5.56 | 1.26 |  |  |  |  |
| O=C(/C=C/c1cn(-c2ccccc2)nc1-c1ccncc1)NCc1ccncc1 | 50.1 | 4.49 | 4.70 |  | 5.82 | 4.96 |  |  | Not Active |  |
| Cc1nccn1CCCNC(=O)/C=C/c1cn(-c2ccc(S(C)(=O)=O)cc2)nc1-c1cccnc1 | 11.1 |  |  |  | 36.8 | 19.5 | Not Active | Not Active | Not Active |  |
| O=C(/C=C/c1cn(-c2ccccc2)nc1-c1ccncc1)NCCc1cccnc1 | 86.9 |  | 4.84 | 4.79 | 9.37 | 93.7 | Not Active |  |  | 4.54 |
| CS(=O)(=O)c1ccc(-n2cc(/C=C/C(=O)NCCc3ccncc3)c(-c3cccnc3)n2)cc1 | 71.8 | 4.41 | 4.70 |  | 7.95 | 100 |  |  | Not Active | 4.67 |
| O=C(/C=C/c1cn(-c2ccccc2)nc1-c1cccnc1)NCc1ccncc1 | 36.6 | 4.61 |  |  | 11.6 | 4.54 |  | Not Active | Not Active |  |
| CC(=O)Oc1ccccc1C(=O)O [ASPIRIN] | 100 |  |  |  |  | 100 |  |  |  | 5.11 |
| Cc1nccn1CCNC(=O)/C=C/c1cn(-c2ccccc2)nc1-c1cccnc1 | 15.5 | 4.59 | 4.70 | 4.66 | 2.46 | 0 |  |  |  |  |
| Cc1nccn1CCCNC(=O)/C=C/c1cn(-c2ccccc2)nc1-c1ccncc1 | 41.3 | 4.68 | 4.97 |  | 5.41 | 7.91 |  |  | Not Active |  |
| CS(=O)(=O)c1ccc(-n2cc(/C=C/C(=O)NCCc3cccnc3)c(-c3cccnc3)n2)cc1 | 70.3 |  |  |  | 1.31 | 14.6 | Not Active | Not Active | Not Active |  |
| Cc1nccn1CCCNC(=O)/C=C/c1cn(-c2ccccc2)nc1-c1cccnc1 | 60.3 | 4.87 | 4.67 | 4.60 | 0.32 | 1.24 |  |  |  |  |
| O=C(/C=C/c1cn(-c2ccccc2)nc1-c1ccncc1)NCc1cccnc1 | 63.4 |  | 4.84 |  | 13.7 | 43.3 | Not Active |  | Not Active |  |
| O=C(/C=C/c1cn(-c2ccccc2)nc1-c1ccncc1)NCc1ccccn1 | 41.6 | 4.83 | 4.69 |  | 5.96 | 100 |  |  | Not Active | 4.11 |
| O=C(/C=C/c1cn(-c2ccccc2)nc1-c1ccncc1)NCCCn1ccnc1 | 88.9 | 5.17 | 4.73 |  | 12.6 | 90.6 |  |  | Not Active | 4.47 |
| CS(=O)(=O)c1ccc(-n2cc(/C=C/C(=O)NCCc3ccccn3)c(-c3cccnc3)n2)cc1 | 78.7 |  |  | 4.84 | 54.6 | 90.7 | Not Active | Not Active |  | 4.99 |
| CS(=O)(=O)c1ccc(-n2cc(/C=C/C(=O)NCc3cccnc3)c(-c3cccnc3)n2)cc1 | 64.1 |  |  |  | 13.1 | 90 | Not Active | Not Active | Not Active | 4.30 |
| O=C(/C=C/c1cn(-c2ccccc2)nc1-c1cccnc1)NCCc1ccncc1 | 75.9 | 4.84 | 4.57 |  | 10.2 | 11.3 |  |  | Not Active |  |
| O=C(/C=C/c1cn(-c2ccccc2)nc1-c1cccnc1)NCCCn1ccnc1 | 86.5 | 4.84 | 4.75 | 4.81 | 0.12 | 16.1 |  |  |  |  |
| O=C(/C=C/c1cn(-c2ccccc2)nc1-c1ccncc1)NCCc1ccncc1 | 74.6 | 5.19 | 5.15 | 4.96 | 26.6 | 71.4 |  |  |  |  |
| CS(=O)(=O)c1ccc(-n2cc(/C=C/C(=O)NCCCn3ccnc3)c(-c3cccnc3)n2)cc1 | 52.6 |  |  |  | 40.5 | 82.4 | Not Active | Not Active | Not Active |  |
| Cc1nccn1CCNC(=O)/C=C/c1cn(-c2ccccc2)nc1-c1ccncc1 | 35 | 4.68 | 4.90 |  | 16.9 | 2.54 |  |  | Not Active |  |
| O=C(/C=C/c1cn(-c2ccccc2)nc1-c1cccnc1)NCCc1ccccn1 | 21.9 | 4.72 | 4.85 | 4.60 | 3.21 | 3.68 |  |  |  |  |
| CS(=O)(=O)c1ccc(-n2cc(/C=C/C(=O)NCc3ccccn3)c(-c3cccnc3)n2)cc1 | 59.8 | 4.61 | 4.57 |  | 10.7 | 8.92 |  |  | Not Active |  |
| O=C(/C=C/c1cn(-c2ccccc2)nc1-c1ccncc1)NCCc1ccccn1 | 41.9 | 4.56 |  | 4.91 | 13.1 | 100 |  | Not Active |  | 4.48 |
| O=c1[nH]cc(F)c(=O)[nH]1 [FLUOROURACIL] |  |  |  | 5.85 |  |  |  |  |  |  |
| O=C(/C=C/c1cn(-c2ccccc2)nc1-c1cccnc1)NCCc1cccnc1 | 76.6 | 5.09 | 4.77 | 4.51 | 0.45 | 0 |  |  |  |  |
| COc1ccc2c(c1)c(CC(=O)O)c(C)n2C(=O)c1ccc(Cl)cc1 [INDOMETHACIN] |  |  |  |  | 69.5 |  |  |  |  |  |
